ChEMBL document CHEMBL3792381, “Amine-free melanin-concentrating hormone receptor 1 antagonists: Novel 1-(1H-benzimidazol-6-yl)pyridin-2(1H)-one derivatives and design to avoid CYP3A4 time-dependent inhibition” (Bioorg Med Chem, 2016)
In brackets after ≈: the same amount, converted by molar mass. Activity calls are given as the source filed them. No cut-off for these calls is given here.

Experiments:
[1] = target: T1, Melanin-concentrating hormone receptor 1 (Homo sapiens, UniProt Q99705); assay: Displacement of [125I]-MCH(4 to 19) from human MCHR1 expressed in CHO cell membranes after 1 hr by liquid scintillation counting
How it was run: (§1)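 Membranes from CHO cells stably expressing human or rat MCHR1, prepared by homogenization and 100,000×g centrifugation, in 20 mM Tris-HCl pH 7.5 with 5 mM EDTA and protease inhibitors. Incubated with test compound and [125I]-MCH(4–19) for 1 h at room temperature. Filtered on PEI-treated GF/C filters and counted by scintillation. Nonspecific binding defined with cold MCH(1–19). IC50 from duplicate experiment.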

[2] = target: Melanin-concentrating hormone receptor 1 (Rattus norvegicus, UniProt P97639); assay: Displacement of [125I]-MCH(4-19) from rat MCHR1 expressed in CHO cell membranes after 1 hr by liquid scintillation counting; how it was run: as §1
[3] = Oral bioavailability in Sprague-Dawley rat plasma at 1 mg/kg administered through cassette dosing by LC/MS/MS analysis; assay type: ADME, organism-based
How it was run: (§2)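 Male SD rats (eight weeks old), fed, cassette-dosed iv at 0.1 mg/kg or orally at 1 mg/kg as a suspension in 0.5% methylcellulose; n = 3. Plasma obtained by centrifugation of blood, deproteinized with acetonitrile, and measured by LC/MS/MS. AUC covers 0–8 h. Bioavailability, total clearance and Vss are derived from the iv and po data.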

[4] = Tmax in Sprague-Dawley rat plasma at 1 mg/kg, po administered through cassette dosing by LC/MS/MS analysis; assay type: ADME, organism-based; how it was run: as §2
[5] = Solubility of compound at pH 6.8; assay type: physicochemical; conditions: buffer
[6] = Cmax in Sprague-Dawley rat at 1 mg/kg, po administered through cassette dosing by LC/MS/MS analysis; assay type: ADME, organism-based; set-up: dose 1 mg/kg, route oral; conditions: in vivo; how it was run: as §2
[7] = target: CYP3A4 (Homo sapiens, UniProt P08684); assay: Time dependent inhibition of CYP3A4 in human liver microsomes assessed as conversion of testosterone to 6beta-hydroxytestosterone by measuring remaining activity at 30 uM by UPLC analysis in presence of NADPH generating system; assay type: ADME; conditions: read-out: Activity
How it was run: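 Single-point assay: test compound at 30 µM preincubated with human liver microsomes at 37 °C in phosphate buffer pH 7.4 with an NADPH-generating system. Residual CYP3A4 activity then measured as testosterone 6β-hydroxylation by UPLC. Percent remaining = activity with preincubation (% of DMSO control) over activity without preincubation; n = 2.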

[8] = AUC( 0 to 8 hrs) Sprague-Dawley rat plasma at 1 mg/kg, po administered through cassette dosing by LC/MS/MS analysis; assay type: ADME, organism-based; set-up: dose 1 mg/kg, time < 8 hr, route oral; how it was run: as §2
[9] = test system: Rattus norvegicus; assay: Anorectic effect in DIO-F344/Jcl rat assessed as inhibition of food intake at 3 mg/kg, po administered 2 hrs before onset of dark period for 2 days; assay type: functional
How it was run: (§3)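 Male DIO-F344/Jcl rats, 45 weeks old, on high-fat diet from 5 weeks of age, singly housed on powdered high-fat diet and habituated to oral dosing with tap water. Grouped by day-0 food intake and body weight. Dosed orally once daily, suspended in 0.5% methylcellulose at 2 mL/kg, 2 h before dark onset, for 2 days; n = 6. Cumulative 2-day food intake is expressed relative to the vehicle group.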

[10] = test system: Rattus norvegicus; assay: Anorectic effect in DIO-F344/Jcl rat assessed as inhibition of food intake at 10 mg/kg, po administered 2 hrs before onset of dark period for 2 days; assay type: functional; set-up: scale not given: the % may be the effect or the level left; how it was run: as §3
[11] = Total clearance in Sprague-Dawley rat plasma at 0.1 mg/kg, iv administered through cassette dosing by LC/MS/MS analysis; assay type: ADME, organism-based; how it was run: as §2
[12] = target: T1, Melanin-concentrating hormone receptor 1; assay: Antagonist activity at human MCHR1 expressed in CHO cells assessed as change in MCH(4 to 19)-stimulated Ca2+ concentration by Ca2+ mobilization assay; assay type: functional, cell-based
How it was run: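 CHO dhfr− cells stably transfected with human MCHR1 (clone 4), seeded at 20000 cells/well and cultured about 24 h. Loaded with Fluo4 calcium dye for 30 min at 37 °C. Test compound in 10 mM HEPES pH 7.4 buffer with 0.1% BSA added, then MCH(4–19) at 2 nM final. Fluorescence read every 2 s; inhibition rate (%) taken relative to ligand-alone and DMSO-alone wells.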

[13] = Volume of distribution in steady state in Sprague-Dawley rat plasma at 0.1 mg/kg, iv administered through cassette dosing by LC/MS/MS analysis; assay type: ADME, organism-based; conditions: read-out: Vdss; how it was run: as §2
[14] = target: Cytochrome P450 3A4 (Homo sapiens, UniProt P08684); assay: Time dependent inhibition of CYP3A4 in human liver microsomes at 10 uM; assay type: ADME
[15] = test system: Rattus norvegicus; assay: Anorectic effect in DIO-F344/Jcl rat assessed as cumulative food intake at 1 mg/kg, po dosed for 2 weeks and measured every 2 or 3 days relative to vehicle control; assay type: functional
How it was run: (§4)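 Male DIO-F344 rats (41 weeks old), on high-fat diet D12451 from 5 weeks of age, singly housed, given powder high-fat diet, habituated to oral dosing with tap water, grouped by day-0 food intake and body weight. Oral gavage once daily, suspended in 0.5% methylcellulose at 2 mL/kg, 1–3 h before dark onset, for 2 weeks (n = 5 or 6). Body weight taken before dosing, expressed as % of initial. Food intake every 2 or 3 days. Vehicle-treated and sibutramine-treated groups included.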

[16] = test system: Rattus norvegicus; assay: Antiobesity activity in DIO-F344/Jcl rat assessed as reduction in body weight at 1 mg/kg, po dosed for 2 weeks and measured every 2 or 3 days relative to vehicle control; assay type: functional; set-up: scale not given: the % may be the effect or the level left; how it was run: as §4
[17] = test system: Rattus norvegicus; assay: Antiobesity activity in DIO-F344/Jcl rat assessed as reduction in body weight at 3 mg/kg, po dosed for 2 weeks and measured every 2 or 3 days relative to vehicle control; assay type: functional; set-up: scale not given: the % may be the effect or the level left
How it was run: (§5)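 DIO-F344 rats, 41 weeks old, habituated and grouped as for the 2-day study. Dosed orally once daily for 2 weeks in 0.5% methylcellulose at 2 mL/kg, 1–3 h before dark onset, after weighing; n = 5 or 6. Food intake measured every 2 or 3 days; body weight change expressed as percent of initial weight; sibutramine was the positive control.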

[18] = test system: Rattus norvegicus; assay: Anorectic effect in DIO-F344/Jcl rat assessed as cumulative food intake at 10 mg/kg, po dosed for 2 weeks and measured every 2 or 3 days relative to vehicle control; assay type: functional; how it was run: as §5
[19] = test system: Plasma; assay: Free plasma concentration in DIO-F344/Jcl rat at 10 mg/kg, po; assay type: ADME, organism-based; conditions: in vivo
How it was run: (§6)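 Trough plasma concentration taken in the 2-week repeated oral dosing study in DIO-F344 rats. Unbound concentration obtained from total concentration and the unbound fraction in DIO rat plasma.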

[20] = test system: Brain; assay: Drug uptake in po dosed DIO-F344/Jcl rat brain; assay type: ADME, organism-based; conditions: in vivo
[21] = test system: Rattus norvegicus; assay: Trough plasma concentration in DIO-F344/Jcl rat at 10 mg/kg, po; assay type: ADME, organism-based; conditions: in vivo, read-out: Cmin; how it was run: as §6
[22] = Ratio of drug level in brain to plasma in po dosed DIO-F344/Jcl rat; assay type: ADME, organism-based; conditions: brain and plasma, read-out: BPR
[23] = test system: Rattus norvegicus; assay: Antiobesity activity in DIO-F344/Jcl rat assessed as reduction in body weight at 10 mg/kg, po dosed for 2 weeks and measured every 2 or 3 days relative to vehicle control; assay type: functional; set-up: scale not given: the % may be the effect or the level left; how it was run: as §5
[24] = test system: Mus musculus; assay: Antiobesity activity in wild-type litter mate mouse assessed as reduction in body weight at 10 and 30 mg/kg, po dosed for 3 days; assay type: functional, organism-based
How it was run: (§7)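 Male MCHR1-deficient and wild-type littermate mice, 27 weeks old, on high-fat diet from 7 weeks of age, housed individually and acclimated to tap-water dosing. Grouped by food intake from day −4 to day −1 and by day −1 body weight. Dosed orally once daily for 3 days in 0.5% methylcellulose at 10 mL/kg; n = 6. Body weight change and cumulative food intake measured over the 3 days.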

[25] = Fraction unbound in po dosed DIO-F344/Jcl rat plasma; assay type: ADME, organism-based
[26] = test system: Mus musculus; assay: Anorectic effect in MCHR1-deficient mouse assessed as reduction in food intake at 10 and 30 mg/kg, po dosed for 3 days; assay type: functional, organism-based; how it was run: as §7
[27] = test system: Mus musculus; assay: Antiobesity activity in MCHR1-deficient mouse assessed as reduction in body weight at 10 and 30 mg/kg, po dosed for 3 days; assay type: functional, organism-based; how it was run: as §7
[28] = test system: Rattus norvegicus; assay: Anorectic effect in orally dosed DIO-F344/Jcl rat assessed as inhibition of food intake administered 2 hrs before onset of dark period for 2 days; assay type: functional, organism-based; how it was run: as §3
[29] = test system: Rattus norvegicus; assay: Anorectic effect in DIO-F344/Jcl rat assessed as cumulative food intake at 3 mg/kg, po dosed for 2 weeks and measured every 2 or 3 days relative to vehicle control; assay type: functional; how it was run: as §5

T1 sequence (Q99705 whole entry): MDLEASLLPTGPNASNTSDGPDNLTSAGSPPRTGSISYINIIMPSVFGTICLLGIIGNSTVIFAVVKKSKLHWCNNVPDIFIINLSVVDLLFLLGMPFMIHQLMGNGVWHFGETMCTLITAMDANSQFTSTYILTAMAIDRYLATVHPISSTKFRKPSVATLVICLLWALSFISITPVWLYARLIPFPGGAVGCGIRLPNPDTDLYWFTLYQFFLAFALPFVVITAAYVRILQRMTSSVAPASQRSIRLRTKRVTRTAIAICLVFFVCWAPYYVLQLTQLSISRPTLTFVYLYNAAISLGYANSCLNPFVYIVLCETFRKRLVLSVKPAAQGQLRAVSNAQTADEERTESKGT
Sequence of CYP3A4 (P08684 whole entry): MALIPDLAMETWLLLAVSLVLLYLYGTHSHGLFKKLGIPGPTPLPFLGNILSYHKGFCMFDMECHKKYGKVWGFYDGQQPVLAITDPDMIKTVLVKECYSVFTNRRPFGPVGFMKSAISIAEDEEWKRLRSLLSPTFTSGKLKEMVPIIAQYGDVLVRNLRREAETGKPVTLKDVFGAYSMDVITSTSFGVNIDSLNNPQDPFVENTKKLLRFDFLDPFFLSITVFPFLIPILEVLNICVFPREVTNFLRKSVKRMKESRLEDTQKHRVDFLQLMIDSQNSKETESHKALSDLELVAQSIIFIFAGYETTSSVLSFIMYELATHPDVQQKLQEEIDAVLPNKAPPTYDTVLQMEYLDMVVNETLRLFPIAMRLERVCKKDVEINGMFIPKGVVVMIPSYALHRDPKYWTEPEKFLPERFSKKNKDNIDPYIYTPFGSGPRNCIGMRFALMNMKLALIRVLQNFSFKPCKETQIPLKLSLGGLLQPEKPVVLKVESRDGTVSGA
Sequence of Melanin-concentrating hormone receptor 1 (Rattus norvegicus, UniProt P97639) (P97639 whole entry): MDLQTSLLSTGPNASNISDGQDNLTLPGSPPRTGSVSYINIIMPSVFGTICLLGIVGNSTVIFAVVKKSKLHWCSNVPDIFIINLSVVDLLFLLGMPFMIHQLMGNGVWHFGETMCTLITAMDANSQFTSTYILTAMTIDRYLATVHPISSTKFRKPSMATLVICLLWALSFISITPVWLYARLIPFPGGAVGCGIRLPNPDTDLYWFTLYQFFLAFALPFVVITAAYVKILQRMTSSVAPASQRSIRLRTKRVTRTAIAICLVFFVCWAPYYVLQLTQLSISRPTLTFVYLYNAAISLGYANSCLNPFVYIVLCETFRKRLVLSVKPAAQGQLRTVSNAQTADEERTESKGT
Sequence of Cytochrome P450 3A4 (P08684 whole entry): as the sequence (P08684 whole entry) above

Cn1c(C2CCC2)nc2ccc(-n3ccc(OCc4ccc(F)cc4)cc3=O)cc21 gave an IC50 [1] of 240 nM and an IC50 [2] of 210 nM.

Cn1c(C2CC2)nc2ccc(-n3ccc(OCc4ccc(Cl)cn4)cc3=O)cc21 gave an IC50 [1] of 73 nM and an IC50 [2] of 47 nM.

With Cn1c(C2CC2)nc2ccc(-n3ccc(OCc4ccc(C(F)(F)F)s4)cc3=O)cc21 the bioavailability [3] was 57%, the Tmax [4] was 2.7 h and the solubility [5] was 0.25 µg/mL (≈ 0.561 µM). The Cmax [6] was 298 ng/mL, the activity at 30 µM [7] was 97% and the AUC(0-t) at 8 h [8] was 2020 ng·h/mL. For the same compound, the Activity [9] was “Active”, the Activity [10] was 20.3% and the clearance [11] was 4.75 mL/min/kg. It also gave an IC50 [1] of 16 nM, an IC50 [2] of 13 nM and an IC50 [12] of 18 nM. The Vd [13] was 0.979 L/kg.

Work on Cn1c(C2CC2)nc2ccc(-n3ccc(OCc4cc(C(F)(F)F)cs4)cc3=O)cc21 yielded an activity at 30 µM [7] of 87%, an IC50 [1] of 34 nM and an IC50 [2] of 17 nM.

Work on Cn1c(C2CC2)nc2ccc(-n3ccc(OCc4csc(Cl)c4)cc3=O)cc21 yielded an activity at 30 µM [7] of 44%, an IC50 [1] of 14 nM and an IC50 [2] of 9.3 nM.

In the case of Cn1c(C2CC2)nc2ccc(-n3ccc(OCc4ncc(Cl)cn4)cc3=O)cc21, the IC50 [1] is reported as > 1000 nM and the IC50 [2] is reported as 900 nM.

For Cc1c(C2CC2)nc2ccc(-n3ccc(OCc4ccc(Cl)cc4)cc3=O)cn12, the “inhibition (INH)” value [14] was “Active”.

With Cc1c(C2CC2)nc2ncc(-n3ccc(OCc4ccc(Cl)cc4)cc3=O)cn12 the IC50 [1] was > 1000 nM.

In the case of Cn1c(C2CC2)nc2ccc(-n3ccc(OCc4ccccc4)cc3=O)cc21, the IC50 [1] is reported as 45 nM and the IC50 [2] is reported as 43 nM.

In the case of Cn1c(C2CC2)nc2ccc(-n3ccc(OCc4cc(Cl)cs4)cc3=O)cc21, the activity at 30 µM [7] is reported as 25%, the IC50 [1] is reported as 17 nM and the IC50 [2] is reported as 18 nM.

CC(C)CC(N(C)C)C1(c2ccc(Cl)cc2)CCC1 (centres undefined) [SIBUTRAMINE] gave an Activity [15] of 18.7% and an Activity [16] of 3.1%.

With Cn1c(C2CC2)nc2ccc(-n3ccc(OCc4ccsc4)cc3=O)cc21 the activity at 30 µM [7] was 74%, the IC50 [1] was 28 nM and the IC50 [2] was 29 nM.

Cc1c(C2CC2)nc2ccc(-n3ccc(OCc4ccc(Cl)cc4)cc3=O)nn12 showed an IC50 [1] of 380 nM.

For Cn1c(C2CC2)nc2ccc(-n3ccc(OCc4ccc(Cl)s4)cc3=O)cc21, the Activity [17] was 2.2%, the Activity [18] was 20.9% and the bioavailability [3] was 23%. For the same compound, the Tmax [4] was 1 h, the solubility [5] was 2.3 µg/mL (≈ 5.58 µM) and the “Cp(f)” value [19] was 15.8 nM. For the same compound, the Drug uptake [20] was “Active”, the Cmax [6] was 165 ng/mL and the activity at 30 µM [7] was 83%. For the same compound, the AUC(0-t) at 8 h [8] was 515 ng·h/mL, the concentration [21] was 790 nM and the Kp [22] was 0.5. The Activity [9] was 11.6%, the Activity [10] was 36.5% and the clearance [11] was 7.5 mL/min/kg. The IC50 [1] was 19 nM, the IC50 [2] was 11 nM and the Activity [23] was 4.1%. The Activity [24] was “Dose-dependent effect”, the fraction unbound [25] was 0.02 and the Activity [26] was “Dose-dependent effect”. For the same compound, the Activity [27] was “inactive”, the IC50 [12] was 24 nM and the Vd [13] was 0.92 L/kg. For the same compound, the Activity [28] was “Dose-dependent effect” and the Activity [29] was 11.6%.
